Assay results reported in ChEMBL document CHEMBL1681765, “Structure-activity relationships of hypervalent organochalcogenanes as inhibitors of cysteine cathepsins V and S” (Bioorg Med Chem, 2011).

Assays:
[1] = target: T1, Cathepsin L2 (Homo sapiens) (UniProt O60911); test: Inhibition of Cathepsin V at 1 umol/L for 2 mins by spectrofluorometry
T1 sequence (whole entry): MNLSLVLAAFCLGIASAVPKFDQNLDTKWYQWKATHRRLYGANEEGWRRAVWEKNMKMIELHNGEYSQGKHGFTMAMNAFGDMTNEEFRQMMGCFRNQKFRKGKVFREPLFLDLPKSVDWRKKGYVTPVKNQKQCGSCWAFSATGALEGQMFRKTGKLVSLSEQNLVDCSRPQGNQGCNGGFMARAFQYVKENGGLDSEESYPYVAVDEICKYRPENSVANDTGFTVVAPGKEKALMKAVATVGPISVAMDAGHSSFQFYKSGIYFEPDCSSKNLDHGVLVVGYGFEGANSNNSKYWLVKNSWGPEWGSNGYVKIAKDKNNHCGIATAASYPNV
How it was run: (§1)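 Enzyme pre-incubated with inhibitor (1 µmol L⁻¹) for 2 min at 37 °C in enzyme-specific buffer (cathepsin S: 50 mmol L⁻¹ sodium phosphate pH 6.5, 2.5 mmol L⁻¹ EDTA; cathepsin V: 50 mmol L⁻¹ sodium acetate pH 5.5, 2.5 mmol L⁻¹ EDTA). Then Cbz-Phe-Arg-AMC (1 µmol L⁻¹) added; fluorescence ex 380/em 460 nm. Residual activity as percentage of uninhibited control; triplicate.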

[2] = target: Cathepsin S (Homo sapiens) (UniProt P25774); test: Inhibition of Cathepsin S at 1 umol/L for 2 mins by spectrofluorometry; how it was run: as §1
[3] = target: T1, Cathepsin L2 (Homo sapiens); test: Inhibition of Cathepsin V assessed as second-order inactivation rate constant by spectrofluorometry
How it was run: (§2)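 Continuous assay: substrate Cbz-Phe-Arg-AMC kept 10-fold below KM, with varying inhibitor concentrations, in enzyme-specific buffer (cathepsin S: phosphate pH 6.5, 2.5 mmol L⁻¹ EDTA; cathepsin V: acetate pH 5.5, 2.5 mmol L⁻¹ EDTA). AMC fluorescence ex 380/em 460 nm. Progress curves fit to P = (vz/kobs)[1−exp(−kobs·t)] + d to obtain kobs.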

[4] = target: Cathepsin S (Homo sapiens) (UniProt P25774); test: Inhibition of Cathepsin S assessed as second-order inactivation rate constant by spectrofluorometry; design: unit not given here; how it was run: as §2

Chain of Cathepsin S (Homo sapiens) (P25774 115-331 limits assumed): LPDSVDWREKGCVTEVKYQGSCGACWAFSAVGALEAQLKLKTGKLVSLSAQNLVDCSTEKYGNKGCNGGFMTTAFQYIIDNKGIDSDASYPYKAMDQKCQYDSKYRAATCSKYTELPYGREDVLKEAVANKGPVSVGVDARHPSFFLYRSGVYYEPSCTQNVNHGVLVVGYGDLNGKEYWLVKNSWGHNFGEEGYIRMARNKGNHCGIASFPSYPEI

SMILES	inhibition [1] [%]	inhibition [2] [%]	Activity [3] [mol/L/s]	Activity [4]
CCCC[Te](Br)(Br)c1ccccc1[C@@H](C)OC	90	> 90	3900	2500
CCCC[Se](Br)(Br)c1ccccc1COC			3400	4000
CCCC[Te](Br)(Br)c1ccccc1[C@H](C)OC	90	> 90	7400	4900
CCCC[Te](Cl)(Cl)c1ccccc1[C@@H](C)OC	90	85	2500	1800
CCCC[Se](Br)(Br)c1ccccc1[C@@H](C)OC			1000	2200
CCCC[Se](Br)(Br)c1ccccc1[C@H](C)OC			2200	2900
CCCC[Te](Br)(Br)c1ccccc1COC	90	96	26400	4400
CCCC[Te](Cl)(Cl)c1ccccc1COC	90	85	11600	1300
CCCC[Se](Cl)(Cl)c1ccccc1[C@@H](C)OC			900	1200
CCCC[Se](Cl)(Cl)c1ccccc1COC			500	1500
CCCC[Te](Cl)(Cl)c1ccccc1[C@H](C)OC	90	85	2400	1800
CCCC[Se](Cl)(Cl)c1ccccc1[C@H](C)OC			1000	1500
